# Screens as filed in PubChem BioAssay.
# SDO1 yeast rescue: compounds rescuing growth of sdo1-depleted yeast, bone marrow failure model | S. cerevisiae sdo1-depleted JHY4D growth rescue, OD600 30 h; hits give high values; pdr5 snq2 efflux-pump mutant strain | z-score at 10 µM | 140,000 tested, 0.21% active | AID 817;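 active = z-score above 3 at both the 24 hr and the 30 hr optical density reads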
# Dynein transport: blocks dynein driven cargo transport along microtubules. z-score, hits read low. 3617.4 mouse cells, GR-EGFP nuclear translocation imaging; test concentration mostly 20 µM; stimulated with dexamethasone, 1 µM; hits give low values. AID 1381. 220,000 tested, 0.47% active;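 active = plate z-score of nuclear minus cytoplasmic receptor signal below a set negative limit, without overly bright fluorescence or cell loss, cut at about -3.5 in these data, passing the limit was not always enough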;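 note: z-score of nuclear minus cytoplasmic ring GR-EGFP intensity difference per well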
#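 Buffer or medium: Induction medium lacking tetracycline, stripped serum | Also added: Dexamethasone agonist, 1.0 µM final, for 30 min | Timing: 48 h induction, 1 h compound, 30 min dex at 37 °C | Detection: Formaldehyde fixation, Hoechst nuclear stain, 10x automated fluorescence imaging | Measure: Nuclear versus cytoplasmic GR-EGFP signal, averaged per well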
# Autophagy mod: autophagy modulation, high-content screen; MEF GFP-LC3 puncta imaging; test concentration mostly 10 µM; calls only at 10 µM (by protocol); 190,000 tested, 0.98% active;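 active = percentage of spot-positive cells more than 3 SD above its plate mean, without a fluorescence outlier flag or 80% toxicity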
# HCT116 PTEN-null: growth suppressors of cells with PTEN tumor suppressor deletion; HCT116 PTEN-null viability, CellTiter-Glo, 60 h; hits give low values; viability, % at 10 µM; 140,000 tested, 1.2% active;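 active = viability at or below a set limit, 4 SD under the median of all tested compounds, cut at about 3.7% in these data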;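 note: PTEN knockout HCT116 line with beta catenin targeted HCT116 as companion control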
# HCT116 bCat-KO: beta-catenin-lacking colon tumor cell growth suppression; viability, % at 10 µM; HCT116 beta-catenin knockout viability, CellTiter-Glo, 60 h; hits give low values; 140,000 tested, 1.5% active;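 active = viability at or under a set limit, the compound median less 4 SD, cut at about 6% in these data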
# Dynein inh conf: dynein cargo transport inhibition, confirmation; calls only at 20 µM; shares compounds with Dynein transport; 1,000 tested, 69% active; 3617.4 GR-EGFP nuclear translocation imaging, dexamethasone-induced;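 active = inhibition of receptor movement into the nucleus at or above a set limit in both runs, with normal cell brightness and cell count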;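 note: dexamethasone at 1 µM final in well for 30 min; nuclear minus cytoplasmic GR-EGFP mean intensity difference in channel 2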
# Numbers stand for hits; - = inactive; ? = inconclusive; . = no result given; + = active, no number. Compounds with a hit are over-represented: about 2.2% of the library has one in this group of screens.
SMILES,SDO1 yeast rescue,Dynein transport,Autophagy mod,HCT116 PTEN-null,HCT116 bCat-KO,Dynein inh conf
N#Cc1ccc(-c2cccnc2)nc1SCC(=O)c1ccccc1,.,-,.,.,.,-
CN(Cc1ccc(Cl)cc1)C(=O)CCl,.,-6.2,-,.,.,+
O=S1(=O)C=C(SCCN2CCCCC2)c2ccccc21,-,-,-,-,-,.
CCn1c(SCC(=O)N2CCOCC2)nc2oc3c(Cl)cc(Cl)cc3c(=O)c2c1=O,-,-3.5,-,-,-,+
Nc1c(C(=O)N/N=C/c2ccc(F)cc2)oc2nc(-c3ccccc3)cc(-c3ccco3)c12,.,-,.,.,.,-
O=C1ON=C(c2ccc(Cl)cc2)/C1=C/c1ccc(O)cc1,.,-5,-,.,.,+
O=C1CC(Sc2nnnn2C2CCCCC2)C(=O)N1c1ccccc1 (centres undefined),-,-,-,-,-,.
Cc1ccc2nc(Nc3ccc4[nH]c(=O)[nH]c4c3)c(-n3nc(C)cc3C)nc2c1,-,-,-,-,-,-
CCN1C/C(=C/c2ccc(OC)c(O)c2)C(=O)/C(=C/c2ccc(OC)c(O)c2)C1,.,-6.3,+,.,.,?
CCOC(=O)c1c(NC(=S)N2CCCCC2)sc2c1CCN(C(=O)OCC)C2,.,-3.6,.,.,.,+
Cc1ccc(-c2nc(NC(=O)c3nn(C)cc3[N+](=O)[O-])sc2C)cc1,-,-3.8,+,1.4,1.4,+
COc1ccc(CCN2CC34C=CC(O3)C(C(=O)NCc3ccccc3)C4C2=O)cc1OC (centres undefined),-,-,-,-,-,.
Cc1cc(C(=O)CCl)c(C)n1CCc1ccc(Cl)cc1,.,-6.3,-,.,.,+
CCN1CCN(C(=O)CN(c2cc(OC)ccc2OC)S(C)(=O)=O)CC1,-,-,-,-,-,.
COc1ccc(/C=N/NC(=O)CNc2ccc(Br)cc2)c(C(=O)O)c1OC,.,-,-,.,.,.
O=C(/C(=C/c1ccc(Cl)cc1)c1nc2ccccc2[nH]1)c1ccccc1,-,-4.7,-,0.8,1.2,+
Cc1cccnc1Nc1nc(-c2ccc(O)cc2O)cs1,-,-,-,-,-,.
O=C(c1nnsc1S(=O)c1ccc(Cl)cc1)N1CCOCC1 (centres undefined),.,-4.8,-,.,.,+
COCCn1nnnc1CN(CCc1ccccc1)Cc1cc2cc(OC)ccc2[nH]c1=O,.,-,-,.,.,.
O=C(CCl)N(c1ccc(Cl)cc1)c1c[nH]c2ccccc12,-,-5.3,-,1.8,1.7,+
CCOC(=O)c1c(NC(=S)N2CCOCC2)sc2c1CCN(C(=O)OCC)C2,.,-4.7,.,.,.,+
Cc1nn(C)c(C(=O)Sc2cccc(Cl)c2)c1[N+](=O)[O-],.,-3.9,.,.,.,+
O=C(CCN1CCN(S(=O)(=O)c2ccc(Br)cc2)CC1)Nc1ccccc1F,.,-,-,.,.,.
Cc1cnc(NC(=O)c2nn(C)cc2[N+](=O)[O-])s1,.,-3.6,-,.,.,+
O=C(Nc1ccccc1)c1nnsc1S(=O)c1ccc(Cl)cc1 (centres undefined),-,-3.5,-,2.2,-,+
O=S1(=O)CCC(NC(=S)SCCOc2ccccc2)C1 (centres undefined),.,-3.9,-,.,.,+
O=C(OCCN1CCN(c2ncc(C(F)(F)F)cc2Cl)CC1)c1ccc(F)cc1,-,-,-,-,-,.
CC1=CC(=C2C(=O)c3ccccc3C2=O)C=C(C)O1,-,-,-,-,-,.
